# Measurements collected from several papers.
# Lines come from different studies, so protocols differ.
# RPS6KA5: Ribosomal protein S6 kinase alpha-5 (RPS6KA5, Homo sapiens, UniProt O75582)
# RPS6KA5 N-terminal kinase domain: Ribosomal protein S6 kinase alpha-5, N-terminal kinase domain (RPS6KA5, Homo sapiens, UniProt O75582)
# RPS6KA5 C-terminal kinase domain: Ribosomal protein S6 kinase alpha-5, C-terminal kinase domain (RPS6KA5, Homo sapiens, UniProt O75582)
Structure (SMILES),target,read-out,mode,technique,tested at,measurement,result
CNC(=O)c1cc(Oc2ccc(NC(=O)Nc3ccc(Cl)c(C(F)(F)F)c3)cc2)ccn1,RPS6KA5,enzyme activity,inhibitor,,10 µM,inhibition,8%
CN(c1nccc(-c2cnn3ncccc23)n1)C1CC1,RPS6KA5 N-terminal kinase domain,binding,,competition with immobilised ligand,1 µM,remaining binding,100%
N#CCCc1ccc2c(c1)-c1[nH]c3ccc([N+](=O)[O-])cc3c1CC(=O)N2,RPS6KA5,cell-free assay,,,0.5 µM,remaining signal,94.2%
O=C(NC[C@@H]1[C@H]2CN(C(=O)OCc3cc(C(F)(F)F)cc(C(F)(F)F)c3)C[C@@H]12)c1ccc2[nH]nnc2c1,RPS6KA5 N-terminal kinase domain,cell-free assay,,competition with immobilised ligand,1 µM,remaining binding,100%
Cn1c(=O)n(-c2ccc(C(C)(C)C#N)cc2)c2c3cc(-c4cnc5ccccc5c4)ccc3ncc21,RPS6KA5,enzyme activity,inhibitor,,10 µM,remaining activity,102%
O=C(NS(=O)(=O)c1ccc(NCC2CCOCC2)c([N+](=O)[O-])c1)c1ccc(N2CCN(Cc3ccc(C(F)(F)F)cc3-c3ccc(Cl)cc3)CC2)cc1Oc1cnc2[nH]ccc2c1,RPS6KA5 N-terminal kinase domain,cell-free assay,,competition with immobilised ligand,1 µM,remaining binding,97%
COc1cc2ncnc(Nc3ccc(Oc4ccccc4)c(C)c3C)c2cc1OC,RPS6KA5,enzyme activity,inhibitor,,1 µM,inhibition,2%
FC(F)c1nc2ccccc2n1-c1nc(N2CCOCC2)nc(N2CCOCC2)n1,RPS6KA5,enzyme activity,inhibitor,,10 µM,remaining activity,89%
CC(C)(C)c1nc2c(s1)c1nc(N)ncc1c1ccc(NS(=O)(=O)c3c(F)cccc3F)c(F)c12,RPS6KA5,enzyme activity,inhibitor,radiometric,1 µM,remaining activity,95%
COc1cc(Nc2cnc(C#N)c(O[C@H](C)CN(C)C)n2)ncc1-c1cnn(C)c1,RPS6KA5,enzyme activity,inhibitor,radiometric,10 µM,remaining activity,41%
COc1cc(Cl)c(C(=O)N[C@@H](CN[C@H]2CC[C@@H](N)CC2)Cc2ccc(C#N)cc2)cc1-c1ccc(CN[C@H](C)c2ccc(C)cc2)o1,RPS6KA5,enzyme activity,inhibitor,,1 µM,remaining activity,85%
Nc1ncnc2occ(-c3ccc(NC(=O)Nc4cc(C(F)(F)F)ccc4F)cc3)c12,RPS6KA5 C-terminal kinase domain,cell-free assay,inhibitor,,20 µM,remaining signal,23%
CNC(=O)c1ccc(Nc2ncc(C(F)(F)F)c(NCc3nccnc3N(C)S(C)(=O)=O)n2)cc1,RPS6KA5 N-terminal kinase domain,cell-free assay,,competition with immobilised ligand,0.1 µM,remaining binding,81%
CC(C)(C)C(=O)c1sc(NC2CCCCC2)nc1N,RPS6KA5,enzyme activity,inhibitor,,10 µM,remaining activity,102%
CCCOc1ccc(OC)c(F)c1C(=O)c1ccc(C(=O)N[C@@H]2CNC[C@H]2NC(=O)c2ccc3[nH]ncc3c2)cc1,RPS6KA5,enzyme activity,inhibitor,,10 µM,remaining activity,2%
CNc1cccc2cc(C(=O)Nc3ccc(C(=O)O)cc3)c(=O)[nH]c12,RPS6KA5,enzyme activity,inhibitor,,10 µM,inhibition,-7.3%
N[C@@H]1CCN(c2nccc(-c3cnn4ncccc34)n2)C1,RPS6KA5 N-terminal kinase domain,binding,,competition with immobilised ligand,1 µM,remaining binding,94%
O=C(Nc1cnn(-c2csc(C(=O)NC3COC3)c2)c1)Nc1ccccc1Cl,RPS6KA5,enzyme activity,inhibitor,,5 µM,remaining activity,89.5%
O=C1NC(=O)c2cc(Nc3ccc(F)cc3)c(Nc3ccc(F)cc3)cc21,RPS6KA5,cell-free assay,,,0.5 µM,remaining signal,93.6%
CC1CCCN1c1nccc(-c2cnn3ncccc23)n1 (stereo not drawn),RPS6KA5 C-terminal kinase domain,binding,,competition with immobilised ligand,1 µM,remaining binding,100%
CNCc1ccc(-c2cc(-c3nc(-c4ccc(S(=O)(=O)C(C)C)cc4)cnc3N)on2)cc1,RPS6KA5,enzyme activity,inhibitor,,2 µM,inhibition,0%
COc1cc(-c2cn(C3CCc4c(F)cccc4N(CC(F)(F)F)C3=O)nn2)ccc1-n1cnc(C)c1 (stereo not drawn),RPS6KA5 N-terminal kinase domain,cell-free assay,,competition with immobilised ligand,1 µM,remaining binding,100%
C=CC(=O)Nc1cc(Nc2nccc(Nc3cc(Cl)c(F)cc3C(C)(C)O)n2)c(OC)cc1N1CC[C@@H](N(C)C)C1,RPS6KA5,enzyme activity,inhibitor,,1 µM,inhibition,26%
O=C1Nc2ccc(Cl)cc2C1=Cc1cc(Cl)c(O)c(Cl)c1,RPS6KA5,cell-free assay,,,0.5 µM,remaining signal,86.1%
Nc1nc(NC2CCCCC2)sc1C(=O)c1ccccc1,RPS6KA5,enzyme activity,inhibitor,,10 µM,remaining activity,122%
Cc1ccc(C(=O)NCc2ccsc2)cc1C#Cc1cn(C(C)C)c2ncnc(N)c12,RPS6KA5,enzyme activity,inhibitor,,1 µM,activity vs control,104%
Cc1c(NC(=O)c2cc(C(N)=O)nc3cc(F)ccc23)c(C(F)(F)F)nn1Cc1ccc(C(C)(C)C)cc1,RPS6KA5 C-terminal kinase domain,cell-free assay,,competition with immobilised ligand,1 µM,remaining binding,89%
Cc1ccc(Nc2nccc(N(C)c3ccc4c(C)n(C)nc4c3)n2)cc1S(N)(=O)=O,RPS6KA5,enzyme activity,inhibitor,,10 µM,inhibition,36%
CC(=O)N1CCC(c2ccc(C(=O)NC3=NCCN3)cc2C(F)(F)F)CC1,RPS6KA5 C-terminal kinase domain,cell-free assay,,competition with immobilised ligand,1 µM,remaining binding,70%
Cc1ccc(NC(=O)c2ccc(C)c(C(F)(F)F)c2)cc1C#Cc1nn(C2CCC(O)CC2)c2ncnc(N)c12 (stereo not drawn),RPS6KA5,cell-free assay,,,10 µM,remaining signal,95%
O=C(O)[C@@H]1[C@@H](Cn2nnc3ccccc3c2=O)CC[C@H]1C(=O)c1ccc(OCCC2CCOCC2)cc1,RPS6KA5 N-terminal kinase domain,cell-free assay,,competition with immobilised ligand,1 µM,remaining binding,100%
Cc1ccc(C(=O)Nc2ccc(CN3CCN(C)CC3)c(C(F)(F)F)c2)cc1C#Cc1cnc2cccnn12,RPS6KA5,enzyme activity,inhibitor,,23.5 nM,remaining activity,92%
Oc1cccc(-c2nc(N3CCOCC3)c3oc4ncccc4c3n2)c1,RPS6KA5,cell-free assay,,,0.5 µM,remaining signal,86.5%
C[C@@H]1CCN(c2nccc(-c3cnn4ncccc34)n2)C1,RPS6KA5 C-terminal kinase domain,binding,,competition with immobilised ligand,1 µM,remaining binding,100%
CCN(CC)CCNC(=O)c1c(C)[nH]c(/C=C2\C(=O)Nc3ccc(F)cc32)c1C,RPS6KA5,cell-free assay,,,0.5 µM,remaining signal,60.1%
CCc1ccccc1C(=O)Nc1n[nH]c2c(C)c(F)c(C3C(C#N)=C(C)N(C)C(C)=C3C#N)cc12,RPS6KA5 C-terminal kinase domain,cell-free assay,,competition with immobilised ligand,1 µM,remaining binding,90%
